In ChEMBL document CHEMBL1149712, “Pyrrolidine-carboxamides and oxadiazoles as potent hNK1 antagonists” (Bioorg Med Chem Lett, 2007):

Legend:
[1] = molecular target: T1, Substance-P receptor (Homo sapiens, UniProt P25103); test: Displacement of [125I]SP from human NK1 receptor expressed in CHO cells; assay type: cell-based
[2] = molecular target: T1, Substance-P receptor; test: Displacement of [125I]SP from human NK1 receptor expressed in CHO cells in presence of 50% human serum; assay type: cell-based
[3] = molecular target: Cytochrome P450 3A4 (Homo sapiens, UniProt P08684); test: Inhibition of human CYP3A4; assay type: ADME
Cytochrome P450 3A4, sequence (P08684 whole entry): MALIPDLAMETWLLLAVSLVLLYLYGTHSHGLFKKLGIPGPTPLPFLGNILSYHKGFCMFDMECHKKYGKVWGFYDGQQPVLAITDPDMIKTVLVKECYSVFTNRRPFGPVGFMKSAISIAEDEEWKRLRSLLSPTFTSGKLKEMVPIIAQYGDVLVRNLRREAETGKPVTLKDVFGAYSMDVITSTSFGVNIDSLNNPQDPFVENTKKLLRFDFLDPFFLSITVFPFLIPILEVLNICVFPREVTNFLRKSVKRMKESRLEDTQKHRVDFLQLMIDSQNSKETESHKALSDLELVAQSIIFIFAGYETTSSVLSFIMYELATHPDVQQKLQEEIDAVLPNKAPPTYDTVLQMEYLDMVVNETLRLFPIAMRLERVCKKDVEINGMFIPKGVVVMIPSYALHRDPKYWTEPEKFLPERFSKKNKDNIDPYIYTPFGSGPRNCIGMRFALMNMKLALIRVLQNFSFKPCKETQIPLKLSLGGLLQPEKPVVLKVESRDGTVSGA

[4] = molecular target: Cytochrome P450 2D6 (Homo sapiens, UniProt P10635); test: Inhibition of human CYP2D6; assay type: ADME
Cytochrome P450 2D6, sequence (P10635 whole entry): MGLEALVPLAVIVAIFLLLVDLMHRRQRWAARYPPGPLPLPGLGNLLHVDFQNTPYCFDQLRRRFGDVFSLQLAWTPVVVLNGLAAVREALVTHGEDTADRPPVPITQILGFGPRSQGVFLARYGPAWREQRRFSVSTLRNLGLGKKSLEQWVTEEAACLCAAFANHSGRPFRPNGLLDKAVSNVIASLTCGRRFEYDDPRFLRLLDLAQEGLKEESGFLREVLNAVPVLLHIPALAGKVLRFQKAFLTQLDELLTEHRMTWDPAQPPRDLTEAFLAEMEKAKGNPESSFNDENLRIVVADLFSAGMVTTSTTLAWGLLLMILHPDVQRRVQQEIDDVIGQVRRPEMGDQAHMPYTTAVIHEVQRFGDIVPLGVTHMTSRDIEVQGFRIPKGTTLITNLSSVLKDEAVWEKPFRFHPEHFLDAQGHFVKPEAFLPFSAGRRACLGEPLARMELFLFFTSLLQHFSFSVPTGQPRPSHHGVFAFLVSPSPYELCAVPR

[5] = molecular target: Cytochrome P450 2C9 (Homo sapiens, UniProt P11712); test: Inhibition of human CYP2C9; assay type: ADME
Cytochrome P450 2C9, sequence (P11712 whole entry): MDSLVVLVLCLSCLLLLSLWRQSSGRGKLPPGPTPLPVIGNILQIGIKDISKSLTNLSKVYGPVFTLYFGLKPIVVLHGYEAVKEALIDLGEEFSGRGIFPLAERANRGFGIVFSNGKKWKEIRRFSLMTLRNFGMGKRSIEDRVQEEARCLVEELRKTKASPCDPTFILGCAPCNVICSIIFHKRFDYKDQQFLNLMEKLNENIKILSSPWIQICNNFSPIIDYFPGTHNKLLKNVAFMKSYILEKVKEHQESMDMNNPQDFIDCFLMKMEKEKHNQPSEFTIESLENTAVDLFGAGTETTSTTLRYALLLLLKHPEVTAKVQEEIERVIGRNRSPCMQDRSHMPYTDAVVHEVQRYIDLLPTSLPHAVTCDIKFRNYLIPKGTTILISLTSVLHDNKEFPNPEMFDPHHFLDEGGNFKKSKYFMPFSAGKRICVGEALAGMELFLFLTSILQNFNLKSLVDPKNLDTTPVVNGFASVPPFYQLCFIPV

[6] = system: Gerbil, jird; test: Inhibition of agonist-induced foot tapping in iv dosed gerbil; assay type: functional; settings: Meriones
Summary of the method: (§1)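 Gerbils received the test compound by iv infusion, followed by a central (icv) injection of an NK1 agonist at a set time after infusion (0, 4 or 24 h). The agonist-induced foot-tapping response was monitored for blockade. Results are reported as % inhibition at a single dose (mpk) or as ED50.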

[7] = system: Gerbil, jird; test: Inhibition of agonist-induced foot tapping in iv dosed gerbil after 24 hrs; assay type: functional; settings: Meriones; summary of the method: as §1
[8] = system: Gerbil, jird; test: Inhibition of agonist-induced foot tapping in gerbil at 2 mpk, iv after 24 hrs; assay type: functional; settings: Meriones, 4 h, in the assay text read “after 4 hrs” for “after 24 hrs”; summary of the method: as §1
[9] = system: Gerbil, jird; test: Inhibition of agonist-induced foot tapping in gerbil at 6 mpk, iv after 24 hrs; assay type: functional; settings: Meriones; summary of the method: as §1
[10] = system: Gerbil, jird; test: Inhibition of agonist-induced foot tapping in gerbil at 3 mpk, iv after 24 hrs; assay type: functional; settings: Meriones; summary of the method: as §1
[11] = Half life in rat; assay type: ADME, organism-based; settings: in vivo

T1 sequence (P25103 whole entry): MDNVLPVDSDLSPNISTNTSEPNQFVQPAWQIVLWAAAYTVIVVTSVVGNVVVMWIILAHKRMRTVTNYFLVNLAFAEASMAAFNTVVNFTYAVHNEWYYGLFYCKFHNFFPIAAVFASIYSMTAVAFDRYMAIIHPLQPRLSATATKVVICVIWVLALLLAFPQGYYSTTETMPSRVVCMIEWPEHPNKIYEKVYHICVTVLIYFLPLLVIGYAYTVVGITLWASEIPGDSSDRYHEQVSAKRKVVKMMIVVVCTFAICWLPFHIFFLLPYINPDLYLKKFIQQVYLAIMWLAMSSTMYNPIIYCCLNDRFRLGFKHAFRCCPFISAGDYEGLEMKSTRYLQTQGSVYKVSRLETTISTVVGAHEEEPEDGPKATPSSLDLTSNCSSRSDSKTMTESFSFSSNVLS

Row | Compound | IC50 [1] [nM] | IC50 [2] [nM] | also measured
1 | CN(Cc1cc(C(F)(F)F)cc(C(F)(F)F)c1)C(=O)[C@H]1CN(C(=O)NC2CCCCC2)C[C@@H]1c1ccccc1 | 0.79 | – | –
2 | CN(Cc1cc(C(F)(F)F)cc(C(F)(F)F)c1)C(=O)[C@H]1CN(C(=O)C2CCNCC2)C[C@@H]1c1ccccc1 | 4.1 | – | –
3 | CN(Cc1cc(C(F)(F)F)cc(C(F)(F)F)c1)C(=O)[C@H]1CN(C(=O)c2cncnc2)C[C@@H]1c1ccccc1 | 24 | – | –
4 | CC(=O)N1CCC(C(=O)N2C[C@H](C(=O)N(C)Cc3cc(C(F)(F)F)cc(C(F)(F)F)c3)[C@H](c3ccccc3)C2)CC1 | 3.7 | – | –
5 | CC(=O)N1CCC(C(=O)N2C[C@@H](C(=O)N(C)Cc3cc(C(F)(F)F)cc(C(F)(F)F)c3)[C@H](c3ccccc3)C2)CC1 | 0.97 | – | –
6 | CC(C)(C)OC(=O)N1CC[C@H](c2ccccc2)[C@@H](C(=O)NCc2cc(C(F)(F)F)cc(C(F)(F)F)c2)C1 | 450 | – | –
7 | CN(Cc1cc(C(F)(F)F)cc(C(F)(F)F)c1)C(=O)[C@H]1CN(C(=O)OC(C)(C)C)C[C@@H]1c1ccccc1 | 11 | – | –
8 | CN(Cc1cc(C(F)(F)F)cc(C(F)(F)F)c1)C(=O)[C@H]1CN(C(=O)C2CCCCC2)C[C@@H]1c1ccccc1 | 0.68 | – | –
9 | Cc1cnc(C(=O)N2C[C@H](C(=O)N(C)Cc3cc(C(F)(F)F)cc(C(F)(F)F)c3)[C@@H](c3ccccc3)C2)cn1 | 0.58 | – | –
10 | CC(C)(C)OC(=O)N1C[C@H](C(=O)NCc2cc(C(F)(F)F)cc(C(F)(F)F)c2)[C@@H](c2ccccc2)C1 | 142 | – | –
11 | CN(Cc1cc(C(F)(F)F)cc(C(F)(F)F)c1)C(=O)[C@H]1CN(CC2CCCCC2)C[C@@H]1c1ccccc1 | 62 | – | –
12 | CN(Cc1cc(C(F)(F)F)cc(C(F)(F)F)c1)C(=O)[C@H]1CN(C(=O)N2CCCCC2)C[C@@H]1c1ccccc1 | 13 | – | –
13 | CN(Cc1cc(C(F)(F)F)cc(C(F)(F)F)c1)C(=O)[C@H]1CN(C(=O)c2ncccn2)C[C@@H]1c1ccccc1 | 0.84 | – | –
14 | CN(Cc1cc(C(F)(F)F)cc(C(F)(F)F)c1)C(=O)[C@H]1CN(C(=O)c2cnccn2)C[C@@H]1c1ccccc1 | 0.74 | – | –
15 | CN(Cc1cc(C(F)(F)F)cc(C(F)(F)F)c1)C(=O)[C@H]1CN(C(=O)c2ccncn2)C[C@@H]1c1ccccc1 | 3.4 | – | –
16 | CC(=O)N1CCC(C(=O)N2C[C@H](C(=O)N(C)Cc3cc(C(F)(F)F)cc(C(F)(F)F)c3)[C@@H](c3ccccc3)C2)CC1 (stereo in doubt; 8c) | 0.42 | 4.5 | IC50 [3]: 18000 nM; IC50 [4]: 24000 nM; IC50 [5]: 26000 nM; ED50 [6]: 0.41 mg/kg; inhibition in vivo at 3 mg/kg [10]: 29%; half-life [11]: 42 min

Now those with a lower IC50 [1], led by results:

Row | IC50 [1] [nM] | IC50 [2] [nM] | Compound | also measured
17 | 0.09 | 8 | Cc1cnc(C(=O)N2C[C@H](C(=O)N(C)Cc3cc(C(F)(F)F)cc(C(F)(F)F)c3)[C@@H](c3ccc(F)cc3C)C2)cn1 | IC50 [3]: 11000 nM; IC50 [4]: 73000 nM; IC50 [5]: 43000 nM; ED50 [6]: 6 mg/kg; ED50 [7]: 6 mg/kg
18 | 0.05 | 0.51 | CC(=O)N1CCC(C(=O)N2C[C@H](C(=O)N(C)C(C)(C)c3cc(C(F)(F)F)cc(C(F)(F)F)c3)[C@@H](c3ccc(F)cc3C)C2)CC1 | IC50 [3]: 49000 nM; IC50 [4]: 57000 nM; IC50 [5]: > 100000 nM; inhibition in vivo at 2 mg/kg [8]: 100%; inhibition in vivo at 6 mg/kg [9]: 2%
19 | 0.05 | 0.21 | CC(=O)N1CCC(C(=O)N2C[C@H](C(=O)N(C)Cc3cc(C(F)(F)F)cc(C(F)(F)F)c3)[C@@H](c3ccc(F)cc3C)C2)CC1 | IC50 [3]: 11000 nM; IC50 [4]: 92000 nM; IC50 [5]: 69000 nM; inhibition in vivo at 2 mg/kg [8]: 100%; inhibition in vivo at 6 mg/kg [9]: 24%
20 | 0.07 | 2.8 | CC(=O)N1CCC(C(=O)N2C[C@H](c3nc(C(C)(C)c4cc(C(F)(F)F)cc(C(F)(F)F)c4)no3)[C@@H](c3ccc(F)cc3C)C2)CC1 | inhibition in vivo at 2 mg/kg [8]: 92%; inhibition in vivo at 6 mg/kg [9]: 1%
21 | 0.17 | 20 | CC(=O)N1CCC(C(=O)N2C[C@@H](c3nc(C(C)(C)c4cc(C(F)(F)F)cc(C(F)(F)F)c4)no3)[C@H](c3ccc(F)cc3C)C2)CC1 | inhibition in vivo at 6 mg/kg [9]: 1%
22 | 0.07 | 6 | CC(=O)N1CCC(C(=O)N2C[C@H](c3noc(C(C)(C)c4cc(C(F)(F)F)cc(C(F)(F)F)c4)n3)[C@@H](c3ccc(F)cc3C)C2)CC1 | IC50 [3]: 100000 nM; IC50 [4]: 63000 nM; IC50 [5]: 9000 nM
23 | 0.03 | 0.17 | CC(=O)N1CCC(C(=O)N2C[C@@H](c3noc(C(C)(C)c4cc(C(F)(F)F)cc(C(F)(F)F)c4)n3)[C@H](c3ccc(F)cc3C)C2)CC1 | inhibition in vivo at 6 mg/kg [9]: 60%
24 | 0.12 | – | CC(=O)N1CCC(C(=O)N2C[C@H](C(=O)N(C)Cc3cc(C(F)(F)F)cc(C(F)(F)F)c3)[C@@H](c3ccccc3)C2)CC1 (stereo in doubt; 27) | –
